Experimental data taken from ChEMBL document CHEMBL3272123, “11,12-secoprostaglandins. 4. 7-(N-alkylmethanesulfonamido) heptanoic acids” (1977).
The source made the active and inactive calls. The calls are words filed in the database; no cut-off is given here.

Assays:
[1] = tested on: Cavia porcellus; assay: Antithrombotic activity in po dosed guinea pig assessed as inhibition of collagen-induced platelet aggregation; format: functional
[2] = species: Mus musculus; assay: Stimulation of prostanoid receptor-mediated cAMP-[14C] production in Charles River CD-1 mouse ovary at 0.01 ug/ml preincubated with adenine-8-[14C] for 1 hr followed by compound addition measured after 30 mins in presence of theophylline relative to control; format: tissue-based; details: Female gonad
Method in brief: (§1)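 Ovaries from virgin female mice over 70 days old, denuded of fat; three ovaries (15-25 mg) per flask in aerated Krebs-Ringer phosphate pH 7.2 with 1 μCi adenine-8-¹⁴C, 1 h at 37 °C with shaking. Theophylline and compound (in Me₂SO) added, then 30 min at 37 °C. Stopped with TCA, tissue homogenized, ¹⁴C-cAMP isolated. Fold increase = treated/untreated cAMP; 2-3-fold taken as significant.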

[3] = species: Mus musculus; assay: Stimulation of prostanoid receptor-mediated cAMP-[14C] production in Charles River CD-1 mouse ovary at 0.1 ug/ml preincubated with adenine-8-[14C] for 1 hr followed by compound addition measured after 30 mins in presence of theophylline relative to control; format: tissue-based; details: Female gonad; method in brief: as §1
[4] = species: Mus musculus; assay: Stimulation of prostanoid receptor-mediated cAMP-[14C] production in Charles River CD-1 mouse ovary at 10 ug/ml preincubated with adenine-8-[14C] for 1 hr followed by compound addition measured after 30 mins in presence of theophylline relative to control; format: tissue-based; details: Female gonad; method in brief: as §1
[5] = species: Mus musculus; assay: Stimulation of prostanoid receptor-mediated cAMP-[14C] production in Charles River CD-1 mouse ovary at 1 ug/ml preincubated with adenine-8-[14C] for 1 hr followed by compound addition measured after 30 mins in presence of theophylline relative to control; format: tissue-based; details: Female gonad; method in brief: as §1
[6] = species: Mus musculus; assay: Stimulation of prostanoid receptor-mediated cAMP-[14C] production in Charles River CD-1 mouse ovary at 100 ug/ml preincubated with adenine-8-[14C] for 1 hr followed by compound addition measured after 30 mins in presence of theophylline relative to control; format: tissue-based; details: Female gonad; method in brief: as §1
[7] = species: Mus musculus; assay: Stimulation of prostanoid receptor-mediated cAMP-[14C] production in Charles River CD-1 mouse ovary at 0.05 ug/ml preincubated with adenine-8-[14C] for 1 hr followed by compound addition measured after 30 mins in presence of theophylline relative to control; format: tissue-based; details: Female gonad; method in brief: as §1
[8] = species: Mus musculus; assay: Stimulation of prostanoid receptor-mediated cAMP-[14C] production in Charles River CD-1 mouse ovary at 25 ug/ml preincubated with adenine-8-[14C] for 1 hr followed by compound addition measured after 30 mins in presence of theophylline relative to control; format: tissue-based; details: Female gonad; method in brief: as §1
[9] = tested on: Cavia porcellus; assay: Antithrombotic activity in ip dosed guinea pig assessed as inhibition of collagen-induced platelet aggregation; format: functional
[10] = species: Bos taurus; assay: Inhibition of cAMP phosphodiesterase in beef heart using cAMP as substrate at 100 ug/ml
Method in brief: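 Beef heart cAMP phosphodiesterase tested against 0.4 mM cAMP substrate.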

Row | Compound | fold change (FC) [2] | fold change (FC) [3] | fold change (FC) [4] | fold change (FC) [5] | fold change (FC) [6] | fold change (FC) [7] | fold change (FC) [8] | inhibition [10] | Activity [1] | ED50 [9] | ED50 [1]
1 | CS(=O)(=O)N(CCCCCCC(=O)O)CCCC1(O)CCCCC1 |  |  | 3 |  | 10 |  | 5 |  |  |  | 
2 | CCCCCC(O)CCCN(CCCCCCC(=O)O)S(C)(=O)=O (racemic) |  |  | 40 |  | 61 |  | 56 | inactive |  |  | 6 mg/kg
3 | CCCCCC(O)CCCN(CCCCOCC(=O)O)S(C)(=O)=O (racemic) |  |  | 24 |  | 38 |  | 27 |  |  |  | 
4 | CCCCCC(O)CCCN(C/C=C\CCCC(=O)O)S(C)(=O)=O (racemic) |  |  | 16 |  | 37 |  | 18 |  |  |  | 
5 | CCCCC[C@@H](O)CCCN(CCCCCCC(=O)O)S(C)(=O)=O |  |  | 23 |  | 45 |  | 25 |  |  |  | 8.2 mg/kg
6 | CCCCC[C@H](O)CCCN(CCCCCCC(=O)O)S(C)(=O)=O |  | 1 | 54 | 8 | 68 |  | 55 |  |  |  | 5 mg/kg
7 | CCCCCC(O)CCCN(CC#CCCCC(=O)O)S(C)(=O)=O (racemic) |  |  | 21 |  | 39 |  | 30 |  |  |  | 
8 | CCCCCCCCCN(CCCCCCC(=O)O)S(C)(=O)=O |  |  | 13 |  | 15 |  | 14 |  |  |  | 
9 | CCCCCC(O)/C=C/CN(C/C=C\CCCC(=O)O)S(C)(=O)=O (racemic) |  |  | 11 |  | 27 |  | 19 |  |  |  | 

Now from value to compound, other results behind:

Row | fold change (FC) [2] | fold change (FC) [3] | fold change (FC) [4] | fold change (FC) [5] | fold change (FC) [6] | fold change (FC) [7] | fold change (FC) [8] | inhibition [10] | Compound | Activity [1] | ED50 [9] | ED50 [1]
10 | 8 | 29 | 60 | 54 | 62 | 25 | 62 |  | CCCCC[C@H](O)/C=C/[C@H]1[C@H](O)CC(=O)[C@@H]1CCCCCCC(=O)O [ALPROSTADIL] | inactive | 0.02 mg/kg | 
11 |  |  | 25 | 10 | 19 |  | 26 |  | CCCCC[C@H](O)CCC1CCC(=O)[C@@H]1CCCCCCC(=O)O (some centres undefined) |  |  | 
12 |  | 1 | 11 | 2 | 23 |  | 14 |  | CCCCCC(O)CCCC(CCCCCCC(=O)O)C(C)=O (racemic) |  |  | 
13 |  |  | 21 |  | 36 |  | 21 |  | CCCCCC(O)C#CCN(CCCCCCC(=O)O)S(C)(=O)=O (racemic) |  |  | 
